In data set [1] the target is PI3-kinase p110-alpha/p85-alpha (Homo sapiens, UniProt P42336). Description: Inhibition of recombinant human full-length N-terminal His-tagged p110 alpha/p85 alpha expressed in baculovirus expression system using PIP2 as substrate preincubated for 15 mins followed by substrate addition and measured after 60 mins by ADP HiLyte 647 tracer bound ADP2 antibody-Tb conjugate based HTRF assay. The essentials:
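PI3Kα at 150 ng/mL (diluted stock) in 50 mM HEPES pH 7.4, 3 mM MgCl2, 2 mM DTT, 0.05% CHAPS, 50 mM NaCl, 1 mM EGTA. Compound tested over 10–0.001 µM. Final reaction held 50 µM PIP2 and 1 µM ATP. Detection mix added for 1 h, then 665/615 nm ratio read. % inhibition versus concentration fitted by four-parameter nonlinear regression to give IC50.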

The nature of data set [2]: Cmax in Swiss mouse at 3 mg/kg, po via gavage by LC-MS/MS analysis. The class given is ADME, organism-based. Further details: route oral, dose 3 mg/kg; call rule not given here. The settings on record: in vivo. The method, boiled down:
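Female Swiss mice (n=3/group), fasted overnight, given single oral gavage dose in 0.5% CMC/0.5% Tween 80 (10 mL/kg) at 1, 3 or 10 mg/kg. Serial blood sampling at 0.16–8 h into heparinized tubes. Plasma extracted with acetonitrile containing verapamil internal standard and quantified by LC-MS/MS. Cmax, Tmax, AUC and t1/2 derived from the concentration–time profile.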

The next data set deals with Cytochrome P450 3A4 (Homo sapiens, UniProt P08684). Description: Inhibition of CYP3A4 in human liver microsomes using isoform-specific probe substrates preincubated for 5 mins followed by NADPH addition by LC-MS/MS analysis. The class given is ADME. The essentials:
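Human liver microsomes premixed with buffer and a CYP-specific FDA-recommended probe substrate, then spiked with inhibitor, in duplicate. After 5 min preincubation at 37 °C, reaction started with NADPH and run at 37 °C for a set time, then quenched. Metabolite formation quantified by HPLC/LC-MS/MS to derive the concentration giving 50% inhibition.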
A general note: Microsomes from liver hold many membrane-bound enzymes, among them those of drug oxidation.

The target in data set [3] is RAC-alpha serine/threonine-protein kinase (Homo sapiens) (UniProt P31749). Put plainly: Inhibition of human AKT1 at 1 uM using fluorescently labeled peptide substrate measured after 3 hrs by microfluidic mobility shift assay relative to control. The method, boiled down: (§1)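 Single-concentration screen at 1 µM in duplicate, 1% final DMSO. Kinase (typically 1 nM), fluorescently labeled peptide substrate (typically 1 µM), ATP at Km and Mg²⁺ incubated about 3 h at 25 °C, then EDTA-quenched. Substrate and phosphorylated product separated by microfluidic electrophoresis and quantified by fluorescence.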

Data set [4] concerns the target Receptor-type tyrosine-protein kinase FLT3 (Homo sapiens) (UniProt P36888). Description: Inhibition of human FLT3 at 1 uM using fluorescently labeled peptide substrate measured after 3 hrs by microfluidic mobility shift assay relative to control. The essentials: as §1
Data set [5] addresses Inhibitor of nuclear factor kappa-B kinase subunit beta (Homo sapiens) (UniProt O14920). Description: Inhibition of human IKBKB at 1 uM using fluorescently labeled peptide substrate measured after 3 hrs by microfluidic mobility shift assay relative to control. The method, boiled down:
as §1

For data set [6], the target named is Inhibitor of nuclear factor kappa-B kinase subunit epsilon (Homo sapiens) (UniProt Q14164). Description: Inhibition of human IKBKE at 1 uM using fluorescently labeled peptide substrate measured after 3 hrs by microfluidic mobility shift assay relative to control. The method, boiled down:
as §1

Data set [7] concerns the target Ribosomal protein S6 kinase beta-1 (Homo sapiens) (UniProt P23443). Description: Inhibition of human P70S6K1 at 1 uM using fluorescently labeled peptide substrate measured after 3 hrs by microfluidic mobility shift assay relative to control. The essentials:
as §1

In data set [8] the target is Phosphatidylinositol 4-kinase beta (Homo sapiens) (UniProt Q9UBF8). Description: Inhibition of human PI4kbeta at 1 uM using fluorescently labeled peptide substrate measured after 3 hrs by microfluidic mobility shift assay relative to control. The method, boiled down:
as §1

The target in data set [9] is Protein kinase C zeta type (Homo sapiens) (UniProt Q05513). Description: Inhibition of human PRKCZ at 1 uM using fluorescently labeled peptide substrate measured after 3 hrs by microfluidic mobility shift assay relative to control. The essentials: as §1
Data set [10] deals with Angiopoietin-1 receptor (Homo sapiens) (UniProt Q02763). Description: Inhibition of human TIE2 at 1 uM using fluorescently labeled peptide substrate measured after 3 hrs by microfluidic mobility shift assay relative to control. The method, boiled down:
as §1

Data set [11] has as its target Serine/threonine-protein kinase mTOR (Homo sapiens, UniProt P42345). Put plainly: Inhibition of human mTOR at 1 uM using fluorescently labeled peptide substrate measured after 3 hrs by microfluidic mobility shift assay relative to control. The method, boiled down:
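Single-concentration screen at 1 µM in duplicate wells, in a 23-kinase panel using microfluidic mobility shift. Compound was diluted from a 100x DMSO stock, with 1% DMSO final. Kinase (typically 1 nM), fluorescent peptide substrate (typically 1 µM), ATP at 1x Km and Mg2+ were incubated typically 3 h at 25 °C, then quenched with EDTA. Substrate and phospho-product were separated electrophoretically and quantified by fluorescence.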

Data set [12] in a line: Toxicity in Swiss mouse assessed as body weight loss at 10 mg/kg, po administered twice daily via gavage for 5 days and measuring daily during compound dosing. In kind it is organism-based. Conditions: in vivo, 120 h, time 5 day. The method, boiled down: (§2)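 Female Swiss mice (3 treated, 2 vehicle controls) received oral gavage twice daily for 5 days, with compound formulated in 0.5% CMC and Tween 80. Body weight, body temperature, body coat, feed intake, eyes, feces and general activity were observed daily.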

The nature of data set [13]: Toxicity in Swiss mouse assessed as effect on eyes at 10 mg/kg, po administered twice daily via gavage for 5 days and measuring daily during compound dosing. In kind it is organism-based. Conditions: in vivo, 120 h, time 5 day. The method, boiled down: as §2
Data set [14] is described as follows: Toxicity in Swiss mouse assessed as morphological changes in liver at 30 mg/kg, po administered twice daily via gavage for 5 days and measured post last dose. In kind it is organism-based. The settings on record: in vivo, 120 h, time 5 day. The method, boiled down:
(§3)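 Female Swiss mice (3 treated, 2 controls) were gavaged twice daily for 5 days, with compound in 0.5% CMC and Tween 80. After the last dosing the animals were sacrificed. Liver, kidney, lung, uterus and brain were excised and inspected visually for morphology and color change.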

Data set [15] can be described thus: Toxicity in Swiss mouse assessed as morphological changes in kidney at 30 mg/kg, po administered twice daily via gavage for 5 days and measured post last dose. In kind it is organism-based. Conditions: in vivo, 120 h, time 5 day. The method, boiled down: as §3
Data set [16] can be described thus: Toxicity in Swiss mouse assessed as morphological changes in lung at 30 mg/kg, po administered twice daily via gavage for 5 days and measured post last dose. In kind it is organism-based. Conditions: in vivo, 120 h, time 5 day. The method, boiled down: as §3
A short description of data set [17]: Drug level in Swiss mouse kidney at 30 mg/kg, po administered twice daily via gavage for 5 days and measured post last dose by LC-MS/MS analysis. In kind it is ADME, organism-based. The settings on record: time 5 day, read-out: Drug uptake. The method, boiled down: (§4)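 Female Swiss mice (n=3) given 30 mg/kg in 0.5% CMC/Tween 80 by oral gavage twice daily for 5 days, with two vehicle controls. After sacrifice, liver, kidney, lung, uterus and brain were collected, homogenized in water and solvent-extracted. Drug concentration (ng/g) measured by LC-MS/MS.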

Data set [18] can be described thus: Drug level in Swiss mouse brain at 30 mg/kg, po administered twice daily via gavage for 5 days and measured post last dose by LC-MS/MS analysis. In kind it is ADME, organism-based. The settings on record: in vivo, 120 h, time 5 day. The method, boiled down: as §4
Another data set relates to HCT-116. Description: Antitumor activity against human HCT-116 cells xenografted in po dosed CD1 nude mouse assessed as reduction in tumor volume administered once daily for 21 days and measured at 3 days interval during compound dosing. The class given is functional, organism-based. The settings on record: dose mg/kg 2.5-20, time 21.0 day. The essentials:
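Female CD1 nude mice bearing subcutaneous HCT116 xenografts, randomized at average tumor size 120–130 mm³, five per group. Dosed orally once daily at 2.5, 5, 10 or 20 mg/kg for 21 days alongside a vehicle control. Caliper measurement of tumor volume as (width² × length)/2, monitored every third day.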
In general terms: A xenograft is tissue or cells of one species grown in another, often human tumour cells in immunodeficient mice.

Where only a bound is given, the exact number is not on record here.

Ribosomal protein S6 kinase beta-1 (Homo sapiens), sequence (P23443 whole entry, looked up): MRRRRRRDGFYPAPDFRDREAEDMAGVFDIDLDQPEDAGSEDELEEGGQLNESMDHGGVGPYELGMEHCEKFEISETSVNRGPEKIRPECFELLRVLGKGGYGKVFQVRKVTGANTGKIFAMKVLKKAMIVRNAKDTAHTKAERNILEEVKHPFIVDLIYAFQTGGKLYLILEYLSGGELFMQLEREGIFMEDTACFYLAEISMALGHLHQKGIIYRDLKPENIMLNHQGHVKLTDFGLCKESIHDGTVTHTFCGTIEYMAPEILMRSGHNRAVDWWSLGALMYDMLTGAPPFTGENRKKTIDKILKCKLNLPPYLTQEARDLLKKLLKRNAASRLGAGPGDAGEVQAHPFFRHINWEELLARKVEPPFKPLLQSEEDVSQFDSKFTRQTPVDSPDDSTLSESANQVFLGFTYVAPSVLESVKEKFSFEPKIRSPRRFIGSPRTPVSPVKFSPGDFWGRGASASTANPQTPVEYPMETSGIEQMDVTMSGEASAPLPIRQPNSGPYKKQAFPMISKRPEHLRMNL
RAC-alpha serine/threonine-protein kinase (Homo sapiens), sequence (P31749 whole entry): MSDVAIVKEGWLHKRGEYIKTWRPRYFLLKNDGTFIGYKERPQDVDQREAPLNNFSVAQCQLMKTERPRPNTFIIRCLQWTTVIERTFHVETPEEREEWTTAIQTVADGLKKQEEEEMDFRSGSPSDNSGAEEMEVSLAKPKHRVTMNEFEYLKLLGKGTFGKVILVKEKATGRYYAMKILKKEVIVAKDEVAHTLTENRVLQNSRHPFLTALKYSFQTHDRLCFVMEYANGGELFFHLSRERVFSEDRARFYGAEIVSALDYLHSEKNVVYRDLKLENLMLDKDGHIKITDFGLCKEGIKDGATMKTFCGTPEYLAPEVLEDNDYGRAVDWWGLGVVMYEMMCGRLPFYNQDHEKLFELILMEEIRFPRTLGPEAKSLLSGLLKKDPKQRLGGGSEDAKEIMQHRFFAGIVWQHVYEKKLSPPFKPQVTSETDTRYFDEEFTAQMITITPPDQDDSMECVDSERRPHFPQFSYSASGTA
Protein kinase C zeta type (Homo sapiens), sequence (Q05513 whole entry): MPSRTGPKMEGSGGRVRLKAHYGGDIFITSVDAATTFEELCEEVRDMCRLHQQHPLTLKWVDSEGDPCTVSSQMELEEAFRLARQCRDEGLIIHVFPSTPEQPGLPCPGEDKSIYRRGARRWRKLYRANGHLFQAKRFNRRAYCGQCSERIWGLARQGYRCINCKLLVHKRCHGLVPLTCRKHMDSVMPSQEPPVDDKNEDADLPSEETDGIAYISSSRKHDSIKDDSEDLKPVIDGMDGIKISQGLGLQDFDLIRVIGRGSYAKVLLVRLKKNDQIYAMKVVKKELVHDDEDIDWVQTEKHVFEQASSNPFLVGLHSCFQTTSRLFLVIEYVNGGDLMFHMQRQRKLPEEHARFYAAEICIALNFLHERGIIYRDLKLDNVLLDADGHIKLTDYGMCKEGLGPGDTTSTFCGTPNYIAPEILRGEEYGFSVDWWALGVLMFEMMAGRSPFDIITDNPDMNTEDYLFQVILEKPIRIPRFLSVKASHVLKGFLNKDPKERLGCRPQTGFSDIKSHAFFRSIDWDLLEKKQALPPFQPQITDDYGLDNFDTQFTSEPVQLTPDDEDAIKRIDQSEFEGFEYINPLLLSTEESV
Angiopoietin-1 receptor (Homo sapiens), sequence (Q02763 whole entry): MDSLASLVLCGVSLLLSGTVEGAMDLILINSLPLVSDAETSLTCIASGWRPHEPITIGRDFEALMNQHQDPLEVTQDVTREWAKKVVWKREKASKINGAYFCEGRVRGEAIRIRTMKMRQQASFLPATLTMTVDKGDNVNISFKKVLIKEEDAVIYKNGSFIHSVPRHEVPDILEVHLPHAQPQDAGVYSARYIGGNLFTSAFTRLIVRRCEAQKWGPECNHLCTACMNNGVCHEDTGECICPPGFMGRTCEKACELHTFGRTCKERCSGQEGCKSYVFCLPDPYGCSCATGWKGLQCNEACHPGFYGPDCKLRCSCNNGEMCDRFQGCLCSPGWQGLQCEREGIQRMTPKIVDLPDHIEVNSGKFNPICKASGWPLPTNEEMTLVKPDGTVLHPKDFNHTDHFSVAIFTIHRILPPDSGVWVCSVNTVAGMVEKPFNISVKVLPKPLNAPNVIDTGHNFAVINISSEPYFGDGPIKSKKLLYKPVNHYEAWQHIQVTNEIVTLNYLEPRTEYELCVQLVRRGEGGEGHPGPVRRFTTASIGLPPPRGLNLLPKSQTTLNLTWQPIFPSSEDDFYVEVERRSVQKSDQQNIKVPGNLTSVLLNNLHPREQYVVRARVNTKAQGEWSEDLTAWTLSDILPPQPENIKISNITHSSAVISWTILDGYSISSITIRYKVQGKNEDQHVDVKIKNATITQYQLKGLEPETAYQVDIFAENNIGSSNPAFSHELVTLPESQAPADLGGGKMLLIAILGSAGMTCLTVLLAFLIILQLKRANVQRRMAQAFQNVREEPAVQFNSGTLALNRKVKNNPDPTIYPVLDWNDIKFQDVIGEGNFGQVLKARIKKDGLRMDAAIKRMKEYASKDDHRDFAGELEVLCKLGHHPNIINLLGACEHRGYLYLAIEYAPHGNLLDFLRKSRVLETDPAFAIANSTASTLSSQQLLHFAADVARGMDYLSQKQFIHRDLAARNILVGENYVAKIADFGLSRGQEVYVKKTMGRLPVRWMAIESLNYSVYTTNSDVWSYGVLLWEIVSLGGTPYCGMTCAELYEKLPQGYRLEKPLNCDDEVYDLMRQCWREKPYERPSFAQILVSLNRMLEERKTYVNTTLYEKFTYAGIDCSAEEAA
Phosphatidylinositol 4-kinase beta (Homo sapiens), sequence (Q9UBF8 2-816 limits assumed): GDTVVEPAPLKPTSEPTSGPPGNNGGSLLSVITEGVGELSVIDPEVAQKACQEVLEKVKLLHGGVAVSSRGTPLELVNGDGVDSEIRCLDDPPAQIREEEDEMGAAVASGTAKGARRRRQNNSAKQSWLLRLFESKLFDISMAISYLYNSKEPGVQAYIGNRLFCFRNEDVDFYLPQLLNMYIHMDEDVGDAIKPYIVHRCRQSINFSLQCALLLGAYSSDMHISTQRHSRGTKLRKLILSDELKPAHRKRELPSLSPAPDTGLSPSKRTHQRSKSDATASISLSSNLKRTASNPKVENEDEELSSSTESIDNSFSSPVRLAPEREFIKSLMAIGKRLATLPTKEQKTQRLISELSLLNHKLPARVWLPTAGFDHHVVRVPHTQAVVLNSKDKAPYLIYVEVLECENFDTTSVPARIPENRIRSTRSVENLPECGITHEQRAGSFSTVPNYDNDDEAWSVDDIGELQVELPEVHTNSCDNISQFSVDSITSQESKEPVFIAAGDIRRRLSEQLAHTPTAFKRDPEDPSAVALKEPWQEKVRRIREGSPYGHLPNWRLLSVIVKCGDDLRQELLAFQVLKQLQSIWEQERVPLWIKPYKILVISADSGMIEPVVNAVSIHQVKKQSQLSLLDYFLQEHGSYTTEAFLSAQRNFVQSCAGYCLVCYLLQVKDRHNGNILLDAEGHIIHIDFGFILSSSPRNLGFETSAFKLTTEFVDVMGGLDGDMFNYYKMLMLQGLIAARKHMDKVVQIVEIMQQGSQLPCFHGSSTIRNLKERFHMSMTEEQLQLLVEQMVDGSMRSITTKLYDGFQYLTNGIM
Receptor-type tyrosine-protein kinase FLT3 (Homo sapiens), sequence (P36888 whole entry): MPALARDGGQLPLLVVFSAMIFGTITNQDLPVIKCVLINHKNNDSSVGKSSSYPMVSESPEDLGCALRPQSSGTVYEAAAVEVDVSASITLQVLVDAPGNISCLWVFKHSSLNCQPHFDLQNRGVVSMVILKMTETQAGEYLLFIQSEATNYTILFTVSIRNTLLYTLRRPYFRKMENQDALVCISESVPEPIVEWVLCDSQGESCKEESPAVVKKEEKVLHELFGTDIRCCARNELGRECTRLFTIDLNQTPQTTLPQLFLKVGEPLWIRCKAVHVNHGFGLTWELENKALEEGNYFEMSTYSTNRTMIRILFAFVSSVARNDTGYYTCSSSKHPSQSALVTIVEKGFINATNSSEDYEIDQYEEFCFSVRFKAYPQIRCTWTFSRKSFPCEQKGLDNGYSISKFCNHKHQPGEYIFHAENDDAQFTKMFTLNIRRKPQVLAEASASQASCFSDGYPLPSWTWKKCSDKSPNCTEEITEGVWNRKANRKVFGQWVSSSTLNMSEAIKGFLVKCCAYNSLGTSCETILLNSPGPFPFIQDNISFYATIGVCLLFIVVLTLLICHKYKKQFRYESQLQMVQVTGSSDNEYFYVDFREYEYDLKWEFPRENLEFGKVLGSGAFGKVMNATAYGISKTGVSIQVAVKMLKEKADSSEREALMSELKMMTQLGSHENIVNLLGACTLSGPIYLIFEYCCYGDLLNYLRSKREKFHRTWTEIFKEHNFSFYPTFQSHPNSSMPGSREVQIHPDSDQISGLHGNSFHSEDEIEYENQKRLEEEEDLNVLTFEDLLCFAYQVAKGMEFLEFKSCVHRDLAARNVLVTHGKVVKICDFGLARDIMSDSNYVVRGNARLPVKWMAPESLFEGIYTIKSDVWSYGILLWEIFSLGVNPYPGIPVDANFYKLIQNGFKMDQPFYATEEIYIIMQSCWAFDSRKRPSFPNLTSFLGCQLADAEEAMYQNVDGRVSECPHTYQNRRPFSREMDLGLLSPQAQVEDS
Cytochrome P450 3A4, sequence (P08684 whole entry, canonical isoform): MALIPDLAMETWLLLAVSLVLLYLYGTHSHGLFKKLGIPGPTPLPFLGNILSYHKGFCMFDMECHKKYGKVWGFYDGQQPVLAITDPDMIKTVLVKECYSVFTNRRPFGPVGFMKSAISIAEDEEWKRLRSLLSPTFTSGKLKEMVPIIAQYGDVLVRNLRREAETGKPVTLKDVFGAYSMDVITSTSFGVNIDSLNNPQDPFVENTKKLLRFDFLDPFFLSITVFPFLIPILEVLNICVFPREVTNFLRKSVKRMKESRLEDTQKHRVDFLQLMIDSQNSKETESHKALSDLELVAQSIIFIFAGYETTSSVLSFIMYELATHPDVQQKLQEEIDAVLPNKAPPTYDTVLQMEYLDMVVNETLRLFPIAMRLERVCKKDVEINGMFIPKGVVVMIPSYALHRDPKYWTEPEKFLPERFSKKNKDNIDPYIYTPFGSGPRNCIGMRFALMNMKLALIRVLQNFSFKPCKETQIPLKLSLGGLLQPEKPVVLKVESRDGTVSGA

Take `CN(C)C(=O)c1ccc(Oc2nc(-c3cnc(N)s3)nc(N3CCOCC3)n2)cc1`: the IC50 (as a rule, the concentration that gives 50% inhibition) in data set [1] is 30 nM; on Cytochrome P450 3A4 it was greater than 10 µM. In data set [2], the peak level (Cmax) was 6.9 µM. Also, the inhibition (as a rule, the relative decrease from the control value, in per cent) in [3] was -1%; in data set [4], 9%; in data set [5], -3%; in data set [6], -1%; in data set [7], -1%; in data set [8], -3%. The inhibition was 0% in [9], 1% in data set [10] and 89% in [11]. Further, the Activity result in data set [12] was “Non-Toxic”; in [13], “Non-Toxic”; in [14], “Non-Toxic”; in data set [15], “Non-Toxic”; in data set [16] it was “Non-Toxic”; in the data set with HCT-116, “Dose-dependent effect”. Besides, the concentration at 120 h in data set [17] is 160 ng/g. In [18], the Drug uptake result is recorded as “Not Active”.

Source of the values: ChEMBL document CHEMBL4699485, “Discovery and Development of SPR519 as a Potent, Selective, and Orally Bioavailable Inhibitor of PI3Kα and mTOR Kinases for the Treatment of Solid Tumors” (J Med Chem, 2020).
